Measured values pooled from the literature.
Lines come from different studies, so protocols differ.
Target: Mitogen-activated protein kinase kinase kinase kinase 3 (MAP4K3, Homo sapiens, UniProt Q8IVH8)
One construct used (Q8IVH8 1-894): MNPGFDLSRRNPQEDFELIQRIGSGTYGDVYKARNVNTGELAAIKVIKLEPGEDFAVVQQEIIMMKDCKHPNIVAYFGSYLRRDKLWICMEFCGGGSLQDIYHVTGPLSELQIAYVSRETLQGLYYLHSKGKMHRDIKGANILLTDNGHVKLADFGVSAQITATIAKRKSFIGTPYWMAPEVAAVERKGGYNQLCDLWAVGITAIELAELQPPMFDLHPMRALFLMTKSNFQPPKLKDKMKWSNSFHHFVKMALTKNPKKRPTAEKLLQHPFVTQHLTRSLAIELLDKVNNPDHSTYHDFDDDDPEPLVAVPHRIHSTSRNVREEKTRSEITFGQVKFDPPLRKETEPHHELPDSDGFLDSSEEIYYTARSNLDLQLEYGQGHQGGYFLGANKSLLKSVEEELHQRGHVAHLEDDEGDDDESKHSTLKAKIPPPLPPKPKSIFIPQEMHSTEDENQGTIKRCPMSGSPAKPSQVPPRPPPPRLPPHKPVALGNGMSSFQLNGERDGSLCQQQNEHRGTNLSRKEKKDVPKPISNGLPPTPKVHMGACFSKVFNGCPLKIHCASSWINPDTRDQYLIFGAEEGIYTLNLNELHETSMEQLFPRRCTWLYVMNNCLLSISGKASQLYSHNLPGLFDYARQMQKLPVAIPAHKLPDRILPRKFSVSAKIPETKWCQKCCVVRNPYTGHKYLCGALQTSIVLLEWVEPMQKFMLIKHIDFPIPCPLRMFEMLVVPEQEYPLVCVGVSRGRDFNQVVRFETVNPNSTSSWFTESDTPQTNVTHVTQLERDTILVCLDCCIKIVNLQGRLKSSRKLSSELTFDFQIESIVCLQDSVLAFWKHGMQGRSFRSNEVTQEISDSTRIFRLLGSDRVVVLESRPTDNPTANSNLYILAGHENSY

O=C(Nc1cnn(-c2csc(C(=O)NC3COC3)c2)c1)Nc1c(F)cccc1Cl  remaining activity (enzyme activity, inhibitor; 5 µM): 100%
CCCCN(CCCC)C(=O)CN1C[C@H](c2cc(OC)c3c(c2)OCO3)[C@@H](C(=O)O)[C@@H]1CC(C)(C)CCC  remaining binding (cell-free assay, competition with immobilised ligand; 1 µM): 100%
COc1cc(/C=C/C(=O)CC(=O)/C=C/c2ccc(O)c(OC)c2)ccc1O  activity vs control (enzyme activity, inhibitor; 1 µM): 87%
CNC(=O)c1ccc(Nc2ncc(C(F)(F)F)c(NCc3nccnc3N(C)S(C)(=O)=O)n2)cc1  remaining binding (cell-free assay, competition with immobilised ligand; 0.1 µM): 95%
Cc1ccc(C(=O)Nc2ccc(CN3CCN(C)CC3)c(C(F)(F)F)c2)cc1C#Cc1cnc2cccnn12  remaining activity (enzyme activity, inhibitor; 23.5 nM): 89%
COc1cc(Nc2cnc(C#N)c(O[C@H](C)CN(C)C)n2)ncc1-c1cnn(C)c1  remaining activity (enzyme activity, inhibitor, radiometric; 1 µM): 45%
c1ccc(CNc2nc(N3CCOc4ccccc43)nc3c2CCCC3)cc1  inhibition (target engagement in cells, inhibitor, chemoproteomics; 20 mM): 3.3%
Cc1ccc(C(=O)NCc2ccsc2)cc1C#Cc1cn(C(C)C)c2ncnc(N)c12  activity vs control (enzyme activity, inhibitor; 1 µM): 54%
CCCCNc1ncc2c(-c3ccc(F)cc3)nn(C[C@H]3CC[C@H](N)CC3)c2n1  inhibition (target engagement in cells, inhibitor, chemoproteomics; 20 mM): 44.6%
COc1cc(Cl)c(C(=O)N[C@@H](CN[C@H]2CC[C@@H](N)CC2)Cc2ccc(C#N)cc2)cc1-c1ccc(CN[C@H](C)c2ccc(C)cc2)o1  remaining activity (enzyme activity, inhibitor; 1 µM): 98%
Nc1ncnc2occ(-c3ccc(NC(=O)Nc4cc(C(F)(F)F)ccc4F)cc3)c12  remaining signal (cell-free assay, inhibitor; 20 µM): 0.8%
CN1CC(Oc2cnc(C#N)cc2-c2ccn3nc(NC(=O)C4CC4)cc3c2)C1  inhibition (enzyme activity, inhibitor; 1 µM): -4%
FC(F)(F)Oc1cccc(-c2cnc3ccc(-c4ccncc4)nn23)c1  activity vs control (enzyme activity, inhibitor, radiometric; 1 µM): 54%
Cc1sc(C(=O)NC2COC2)cc1-n1cc(NC(=O)Nc2c(F)cccc2Cl)cn1  remaining activity (enzyme activity, inhibitor; 10 µM): 118%
CC(=O)c1c(NS(C)(=O)=O)c2cc(-c3ccc(Cl)cc3)c(-c3ccc(Cl)cc3Cl)nc2n(C)c1=O  remaining binding (cell-free assay, competition with immobilised ligand; 1 µM): 99%
